What was measured:
HT-29 = test: Concentration required to inhibit growth of human […] cell line by 50% was determined; format: functional, cell-based
Outline: (§1)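 SRB colorimetric growth assay in A549 lung and HT-29 colon carcinoma cells. Cells seeded at 5 × 10^3 per well in RPMI and attached for 18 h in drug-free medium. Samples added in (3:7) DMSO/H2O for 48–72 h exposure. Cells fixed with cold 50% (w/v) TCA at 4 °C for 60 min, then stained with 0.4% SRB in 1% acetic acid for 10 min. Bound dye solubilised in Tris, OD read at 490 nm.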

A549 = test: Concentration required to inhibit growth of human A549 cell line by 50%; format: functional, cell-based; outline: as §1

SMILES | IC50 (HT-29) [nM] | IC50 (A549) [nM]
CC[C@H](C)C1NC(=O)[C@@H](NC(=O)[C@@H](CC(C)C)N2CCC3(CCCN3C(=O)C(C)=O)C2=O)[C@@H](C)OC(=O)[C@H](Cc2ccc(O)cc2)N(C)C(=O)[C@@H]2CCCN2C(=O)[C@H](CC(C)C)NC(=O)[C@@H](C(C)C)OC(=O)C[C@H]1O (stereo partly drawn) | 93.8 | 93.8
CC[C@H](C)[C@@H]1NC(=O)[C@@H](NC(=O)[C@@H](C)N2CCC3(CCCN3C(=O)C(C)=O)C2=O)[C@@H](C)OC(=O)[C@H](Cc2ccc(OC)cc2)N(C)C(=O)[C@@H]2CCCN2C(=O)[C@H](CC(C)C)NC(=O)[C@H](C)C(=O)[C@@H](C(C)C)OC(=O)C[C@H]1O (stereo partly drawn) | 8.9 | 8.55
CC[C@H](C)[C@@H]1NC(=O)[C@@H](NC(=O)[C@@H](C)N2CCC3(CCCN3C(=O)C(C)C)C2=O)[C@@H](C)OC(=O)[C@H](Cc2ccc(OC)cc2)N(C)C(=O)[C@@H]2CCCN2C(=O)[C@H](CC(C)C)NC(=O)[C@H](C)C(=O)[C@@H](C(C)C)OC(=O)C[C@H]1O (stereo partly drawn) | 89.1 | 89.1
CC[C@H](C)[C@@H]1NC(=O)[C@@H](NC(=O)[C@@H](C)N2CCC3(CCCN3C(=O)OC(C)(C)C)C2=O)[C@@H](C)OC(=O)[C@H](Cc2ccc(OC)cc2)N(C)C(=O)[C@@H]2CCCN2C(=O)[C@H](CC(C)C)NC(=O)[C@H](C)C(=O)[C@@H](C(C)C)OC(=O)C[C@H]1O (stereo partly drawn) | 8.68 | 8.68
CC[C@H](C)C1NC(=O)[C@@H](NC(=O)[C@@H](CC(C)C)N2CCC3(CCCN3C(=O)C(C)C)C2=O)[C@@H](C)OC(=O)[C@H](Cc2ccc(O)cc2)N(C)C(=O)[C@@H]2CCCN2C(=O)[C@H](CC(C)C)NC(=O)[C@@H](C(C)C)OC(=O)C[C@H]1O (stereo partly drawn) | 93.8 | 93.8
CC[C@H](C)C1NC(=O)[C@@H](NC(=O)[C@@H](CC(C)C)N2CCC3(CCCN3C(=O)OC(C)(C)C)C2=O)[C@@H](C)OC(=O)[C@H](Cc2ccc(O)cc2)N(C)C(=O)[C@@H]2CCCN2C(=O)[C@H](CC(C)C)NC(=O)[C@@H](C(C)C)OC(=O)C[C@H]1O (stereo partly drawn) | 4.56 | 4.56
C=C(C)C(=O)N1CCCC12CCN([C@H](CC(C)C)C(=O)N[C@@H]1C(=O)NC([C@@H](C)CC)[C@H](O)CC(=O)O[C@H](C(C)C)C(=O)N[C@@H](CC(C)C)C(=O)N3CCC[C@H]3C(=O)N(C)[C@@H](Cc3ccc(O)cc3)C(=O)O[C@@H]1C)C2=O (stereo partly drawn) | 93.9 | 93.9
CC[C@H](C)C1NC(=O)[C@@H](NC(=O)[C@@H](CC(C)C)N(C)C(=O)[C@@H]2CCCN2C(=O)C(C)=O)[C@@H](C)OC(=O)[C@H](Cc2ccc(O)cc2)N(C)C(=O)[C@@H]2CCCN2C(=O)[C@H](CC(C)C)NC(=O)[C@@H](C(C)C)OC(=O)C[C@H]1O (stereo partly drawn) [DEHYDROTAMANDARIN A] | 0.47 | 0.47
CC[C@H](C)C1NC(=O)[C@@H](NC(=O)[C@@H](CC(C)C)N(C)C(=O)[C@@H]2CCCN2C(=O)C(C)O)[C@@H](C)OC(=O)[C@H](Cc2ccc(O)cc2)N(C)C(=O)[C@@H]2CCCN2C(=O)[C@H](CC(C)C)NC(=O)[C@@H](C(C)C)OC(=O)C[C@H]1O (stereo partly drawn) [TAMANDARIN A] | 0.95 | 0.95

Source: ChEMBL document CHEMBL1138811, “Synthesis, conformational analysis, and cytotoxicity of conformationally constrained aplidine and tamandarin A analogues incorporating a spirolactam beta-turn mimetic” (J Med Chem, 2004)
